Laboratory results: ChEMBL document CHEMBL1156239, “Synthesis, anticonvulsant and antimicrobial activities of some new 2-acetylnaphthalene derivatives” (Bioorg Med Chem, 2010)
≈ marks a conversion by molar mass, not a printed value. Calls of active or inactive are those of the source. The rule behind the calls is not given here.

How the values were obtained:
Rattus norvegicus [1] = assay: Neurotoxicity in Sprague-Dawley rat at 30 mg/kg, po after 4 hrs by rotarod test; assay type: toxicity, organism-based; parameters: dose 30 mg/kg, route oral; settings: in vivo
Mus musculus [2] = assay: Anticonvulsant activity in CF1 mouse assessed as inhibition of maximal electroshock-induced seizures at 300 mg/kg, ip after 0.5 hrs; assay type: functional, organism-based; parameters: dose 300 mg/kg
Procedure, shortened: (§1)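 Male albino CF#1 mice (18–25.5 g), compound suspended in 0.5% methylcellulose, given ip 0.5 h or 4 h before test. Eyes treated with 0.5% tetracaine HCl in saline; corneal-type MES at 60 Hz, 50 mA for 0.2 s; protection scored as animals protected/tested.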

Candida parapsilosis = assay: Antifungal activity against Candida parapsilosis ATCC 22019 after 48 hrs by broth microdilution method; assay type: functional; settings: Lodderomyces parapsilosis, ATCC 22019, 48 h
Rattus norvegicus [3] = assay: Anticonvulsant activity in Sprague-Dawley rat assessed as inhibition of maximal electroshock-induced seizures at 30 mg/kg, po after 0.5 hrs; assay type: functional, organism-based; parameters: dose 30 mg/kg
Procedure, shortened: (§2)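 Male albino Sprague-Dawley rats (105–130 g) given a single oral 30 mg/kg dose suspended in 0.5% methylcellulose; MES (60 Hz, 150 mA, 0.2 s, tetracaine-anesthetized eyes) at 0.25, 0.5, 1, 2 and 4 h; 4 rats per time point; scored protected/tested.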

Rattus norvegicus [4] = assay: Anticonvulsant activity in Sprague-Dawley rat assessed as inhibition of maximal electroshock-induced seizures at 30 mg/kg, po after 0.25 hrs; assay type: functional, organism-based; parameters: dose 30 mg/kg; procedure, shortened: as §2
Rattus norvegicus [5] = assay: Anticonvulsant activity in Sprague-Dawley rat assessed as inhibition of maximal electroshock-induced seizures at 30 mg/kg, ip after 0.5 hrs; assay type: functional, organism-based; parameters: dose 30 mg/kg
Mus musculus [6] = assay: Neurotoxicity in CF1 mouse assessed as ability to grasp rotarod at 300 mg/kg, ip after 0.5 hrs by rotarod test; assay type: toxicity, organism-based; parameters: dose 300 mg/kg, route intraperitoneal; settings: in vivo
Procedure, shortened: (§3)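 Male albino CF#1 mice (18–25.5 g) dosed ip with compound suspended in 0.5% methylcellulose, 0.5 h or 4 h before testing; neurotoxicity assessed by rotarod, scored as number toxic/number tested.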

Rattus norvegicus [7] = assay: Anticonvulsant activity in Sprague-Dawley rat assessed as inhibition of maximal electroshock-induced seizures at 30 mg/kg, po after 4 hrs; assay type: functional, organism-based; parameters: dose 30 mg/kg; procedure, shortened: as §2
Rattus norvegicus [8] = assay: Anticonvulsant activity in Sprague-Dawley rat assessed as inhibition of maximal electroshock-induced seizures at 30 mg/kg, ip; assay type: functional, organism-based; parameters: dose 30 mg/kg
Mus musculus [9] = assay: Neurotoxicity in CF1 mouse at 30 mg/kg, ip after 4 hrs by rotarod test; assay type: toxicity, organism-based; parameters: dose 30 mg/kg, route intraperitoneal; settings: in vivo; procedure, shortened: as §3
Rattus norvegicus [10] = assay: Neurotoxicity in Sprague-Dawley rat at 30 mg/kg, po after 0.5 hrs by rotarod test; assay type: toxicity, organism-based; parameters: dose 30 mg/kg, route oral; settings: in vivo
Escherichia coli = assay: Antibacterial activity against Escherichia coli ATCC 25922 after 24 hrs by broth microdilution method; assay type: functional; settings: ATCC 25922, 24 h
Procedure, shortened: (§4)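 Broth microdilution in Mueller Hinton broth; compound stocks in DMSO, diluted into test medium. Plates incubated at 35 °C and read visually after 24 h. MIC taken as lowest concentration preventing visible growth. Ampicillin reference.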

Mus musculus [11] = assay: Neurotoxicity in CF1 mouse at 100 mg/kg, ip after 4 hrs by rotarod test; assay type: toxicity, organism-based; parameters: dose 100 mg/kg, route intraperitoneal; settings: in vivo; procedure, shortened: as §3
Mus musculus [12] = assay: Neurotoxicity in CF1 mouse assessed as muscle spasms at 300 mg/kg, ip after 0.5 hrs by rotarod test; assay type: toxicity, organism-based, Muscle tissue; parameters: dose 300 mg/kg, route intraperitoneal; settings: in vivo
Mus musculus [13] = assay: Anticonvulsant activity in CF1 mouse assessed as inhibition of maximal electroshock-induced seizures at 300 mg/kg, ip after 4 hrs; assay type: functional, organism-based; parameters: dose 300 mg/kg; procedure, shortened: as §1
Enterococcus faecalis = assay: Antibacterial activity against Enterococcus faecalis ATCC 29212 after 24 hrs by broth microdilution method; assay type: functional; settings: ATCC 29212, 24 h; procedure, shortened: as §4
Rattus norvegicus [14] = assay: Neurotoxicity in Sprague-Dawley rat at 30 mg/kg, ip after 1 hr by rotarod test; assay type: toxicity, organism-based; parameters: dose 30 mg/kg, route intraperitoneal; settings: in vivo
Mus musculus [15] = assay: Anticonvulsant activity in CF1 mouse assessed as inhibition of maximal electroshock-induced seizures at 30 mg/kg, ip after 4 hrs; assay type: functional, organism-based; parameters: dose 30 mg/kg; procedure, shortened: as §1
Mus musculus [16] = assay: Anticonvulsant activity in CF1 mouse assessed as inhibition of maximal electroshock-induced seizures at 30 mg/kg, ip after 0.5 hrs; assay type: functional, organism-based; parameters: dose 30 mg/kg; procedure, shortened: as §1
Staphylococcus aureus = assay: Antibacterial activity against Staphylococcus aureus ATCC 25923 after 24 hrs by broth microdilution method; assay type: functional; settings: ATCC 25923, 24 h; procedure, shortened: as §4
Mus musculus [17] = assay: Anticonvulsant activity in CF1 mouse assessed as inhibition of maximal electroshock-induced seizures at 100 mg/kg, ip after 0.5 hrs; assay type: functional, organism-based; parameters: dose 100 mg/kg; procedure, shortened: as §1
Mus musculus [18] = assay: Neurotoxicity in CF1 mouse assessed as ability to grasp rotarod at 300 mg/kg, ip after 4 hrs by rotarod test; assay type: toxicity, organism-based; parameters: dose 300 mg/kg, route intraperitoneal; settings: in vivo
Procedure, shortened: (§5)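 Male albino CF#1 mice (18–25.5 g), free access to food and water except during testing, under NINDS Anticonvulsant Screening Program procedures. Compounds were suspended in 0.5% methylcellulose and given ip. Neurotoxicity was scored by rotarod 0.5 h and 4 h after dosing, at screening doses of 30, 100 or 300 mg/kg. Results are reported as affected/tested animals.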

Mus musculus [19] = assay: Neurotoxicity in CF1 mouse assessed as muscle spasms at 300 mg/kg, ip after 4 hrs by rotarod test; assay type: toxicity, organism-based, Muscle tissue; parameters: dose 300 mg/kg, route intraperitoneal; settings: in vivo
Rattus norvegicus [20] = assay: Neurotoxicity in Sprague-Dawley rat at 30 mg/kg, po after 1 hr by rotarod test; assay type: toxicity, organism-based; parameters: dose 30 mg/kg, route oral; settings: in vivo
Rattus norvegicus [21] = assay: Neurotoxicity in Sprague-Dawley rat at 30 mg/kg, ip after 2 hrs by rotarod test; assay type: toxicity, organism-based; parameters: dose 30 mg/kg, route intraperitoneal; settings: in vivo
Pseudomonas aeruginosa = assay: Antibacterial activity against Pseudomonas aeruginosa ATCC 27853 after 24 hrs by broth microdilution method; assay type: functional; settings: ATCC 27853, 24 h; procedure, shortened: as §4
Pichia kudriavzevii = assay: Antifungal activity against Candida krusei ATCC 6258 after 48 hrs by broth microdilution method; assay type: functional; settings: ATCC 6258, 48 h
Rattus norvegicus [22] = assay: Neurotoxicity in Sprague-Dawley rat at 30 mg/kg, po after 0.25 hrs by rotarod test; assay type: toxicity, organism-based; parameters: dose 30 mg/kg, route oral; settings: in vivo
Rattus norvegicus [23] = assay: Neurotoxicity in Sprague-Dawley rat at 30 mg/kg, po after 2 hrs by rotarod test; assay type: toxicity, organism-based; parameters: dose 30 mg/kg, route oral; settings: in vivo
Mus musculus [24] = assay: Neurotoxicity in CF1 mouse at 30 mg/kg, ip after 0.5 hrs by rotarod test; assay type: toxicity, organism-based; parameters: dose 30 mg/kg, route intraperitoneal; settings: in vivo; procedure, shortened: as §3
Rattus norvegicus [25] = assay: Neurotoxicity in Sprague-Dawley rat at 30 mg/kg, ip after 0.5 hrs by rotarod test; assay type: toxicity, organism-based; parameters: dose 30 mg/kg, route intraperitoneal; settings: in vivo
Mus musculus [26] = assay: Neurotoxicity in CF1 mouse at 100 mg/kg, ip after 0.5 hrs by rotarod test; assay type: toxicity, organism-based; parameters: dose 100 mg/kg, route intraperitoneal; settings: in vivo; procedure, shortened: as §3
Mus musculus [27] = assay: Neurotoxicity in CF1 mouse assessed as mortality at 300 mg/kg, ip after 0.5 hrs by rotarod test; assay type: toxicity, organism-based; parameters: dose 300 mg/kg, route intraperitoneal; settings: in vivo; procedure, shortened: as §5
Mus musculus [28] = assay: Neurotoxicity in CF1 mouse at 300 mg/kg, ip after 4 hrs by rotarod test; assay type: toxicity, organism-based; parameters: dose 300 mg/kg, route intraperitoneal; settings: in vivo; procedure, shortened: as §3
Rattus norvegicus [29] = assay: Anticonvulsant activity in Sprague-Dawley rat assessed as inhibition of maximal electroshock-induced seizures at 30 mg/kg, po after 1 hr; assay type: functional, organism-based; parameters: dose 30 mg/kg; procedure, shortened: as §2
Mus musculus [30] = assay: Anticonvulsant activity in CF1 mouse assessed as inhibition of maximal electroshock-induced seizures at 100 mg/kg, ip after 4 hrs; assay type: functional, organism-based; parameters: dose 100 mg/kg; procedure, shortened: as §1
Mus musculus [31] = assay: Neurotoxicity in CF1 mouse assessed as clonic seizures at 300 mg/kg, ip after 0.5 hrs by rotarod test; assay type: toxicity, organism-based; parameters: dose 300 mg/kg, route intraperitoneal; settings: in vivo

| SMILES | Activity (Rattus norvegicus [1]) | inhibition (Mus musculus [2]) | MIC (Candida parapsilosis) [µg/mL] | Activity (Mus musculus [6]) | Activity (Mus musculus [9]) | Activity (Rattus norvegicus [10]) | MIC (Escherichia coli) [µg/mL] | Activity (Mus musculus [11]) | Activity (Mus musculus [12]) | inhibition (Mus musculus [13]) | MIC (Enterococcus faecalis) [µg/mL] | inhibition (Mus musculus [15]) | inhibition (Mus musculus [16]) | MIC (Staphylococcus aureus) [µg/mL] | inhibition (Mus musculus [17]) | Activity (Rattus norvegicus [20]) | MIC (Pseudomonas aeruginosa) [µg/mL] | MIC (Pichia kudriavzevii) [µg/mL] | Activity (Rattus norvegicus [22]) | Activity (Rattus norvegicus [23]) | other results |
| --- | --- | --- | --- | --- | --- | --- | --- | --- | --- | --- | --- | --- | --- | --- | --- | --- | --- | --- | --- | --- | --- |
| CCCC(CCC)C(=O)OC(Cn1ccnc1)c1ccc2ccccc2c1 (stereo not given) | Non-toxic | Active | 1020 (≈ 2810 µM) | Toxic | Non-toxic | Non-toxic | > 1020 | Non-toxic | Toxic | Active | 16 (≈ 43.9 µM) | inactive | inactive | 8 (≈ 21.9 µM) | Active | Non-toxic | > 1020 | 1020 (≈ 2810 µM) | Non-toxic | Non-toxic | inhibition (Rattus norvegicus [3]): inactive; inhibition (Rattus norvegicus [4]): inactive; inhibition (Rattus norvegicus [5]): Active; inhibition (Rattus norvegicus [7]): inactive; inhibition (Rattus norvegicus [8]): Active; Activity (Rattus norvegicus [14]): Non-toxic; Activity (Mus musculus [18]): Toxic; Activity (Mus musculus [19]): Toxic; Activity (Rattus norvegicus [21]): Non-toxic; Activity (Mus musculus [24]): Non-toxic; Activity (Rattus norvegicus [25]): Non-toxic; Activity (Mus musculus [26]): Non-toxic |
| CC(C)C(=O)OC(Cn1ccnc1)c1ccc2ccccc2c1 (stereo not given) | Non-toxic |  | 256 (≈ 830 µM) | Toxic | Non-toxic | Non-toxic | > 1020 | Non-toxic | Toxic | Active | 128 (≈ 415 µM) | inactive | Active | 16 (≈ 51.9 µM) | Active | Non-toxic | > 1020 | 256 (≈ 830 µM) | Non-toxic | Non-toxic | inhibition (Rattus norvegicus [4]): inactive; Activity (Mus musculus [27]): Toxic; Activity (Mus musculus [28]): Non-toxic; Activity (Mus musculus [24]): Non-toxic |
| O=C(OC(Cn1ccnc1)c1ccc2ccccc2c1)c1ccccc1 (stereo not given) | Non-toxic | Active | 1020 (≈ 2990 µM) | Toxic | Non-toxic | Non-toxic | > 1020 | Non-toxic | Toxic | inactive | 32 (≈ 93.5 µM) | inactive | inactive | 8 (≈ 23.4 µM) | Active | Non-toxic | > 1020 | 512 (≈ 1500 µM) | Non-toxic | Non-toxic | inhibition (Rattus norvegicus [29]): inactive; inhibition (Mus musculus [30]): inactive; inhibition (Rattus norvegicus [3]): inactive; inhibition (Rattus norvegicus [7]): inactive; Activity (Mus musculus [31]): Toxic |
